These results are taken from ChEMBL document CHEMBL1135709, “2,6-Di(omega-aminoalkyl)-2,5,6,7-tetrahydropyrazolo[3,4,5-mn]pyrimido[5,6,1-de]acridine-5,7-diones: novel, potent, cytotoxic, and DNA-binding agents” (J Med Chem, 2002).

One experiment has as its system HT-29. In words: In vitro cytotoxic potency against HT-29 (human colon adenocarcinoma) cell line. The format is functional, cell-based.
In the next experiment the test system is Calf thymus DNA. The experiment is described as follows: CT-DNA binding required to produce a 50% drop in fluorescence of DNA-bound ethidium. Particulars: Bos taurus. The format is nucleic-acid assay. The procedure, abridged:
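Ethidium displacement from calf thymus DNA in 10 mM Na2HPO4, 10 mM NaH2PO4, 1 mM EDTA, pH 7.0, containing 1.26 μM ethidium bromide and 1 μM CT-DNA. Drug added serially from ~5 mM DMSO stock; 20 °C; fluorescence excitation 546 nm, emission 595 nm. C50 = drug concentration lowering DNA-bound ethidium fluorescence by 50%, mean of three determinations.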

In turn, `CCN(CC)CCn1c(=O)c2ccc3c4c(nn3CCN(CC)CC)c3ccccc3n(c1=O)c24` had an IC50 in the experiment with HT-29 of 29 nM. Moreover, the C50 with Calf thymus DNA stood at 0.051 µM.

The compound `CN(C)CCn1c(=O)c2ccc3c4c(nn3CCN3CCCC3)c3cc([N+](=O)[O-])ccc3n(c1=O)c24` came in with an IC50 in the experiment with HT-29 of 1.4 nM. In the experiment on Calf thymus DNA, this compound returned a C50 of 0.048 µM.

`CN(C)CCCn1c(=O)c2ccc3c4c(nn3CCCN(C)C)c3ccccc3n(c1=O)c24` gave an IC50 in the experiment with HT-29 of 135 nM. The same compound yielded a C50 in the experiment on Calf thymus DNA of 0.56 µM.

The compound `CN(C)CCn1c(=O)c2ccc3c4c(nn3CCN3CCCCC3)c3cc([N+](=O)[O-])ccc3n(c1=O)c24` came in with an IC50 with HT-29 of 0.21 nM. In the experiment on Calf thymus DNA, this compound had a C50 of 0.01 µM.

Compound `COc1ccc2c(c1)c1nn(CCCN(C)C)c3ccc4c(=O)n(CCN(C)C)c(=O)n2c4c13` came in with an IC50 in the experiment with HT-29 of 37 nM. The same compound showed a C50 in the experiment with Calf thymus DNA of 0.037 µM.

With `CN(C)CCn1c(=O)c2ccc3c4c(nn3CCN3CCCCC3)c3cc(N)ccc3n(c1=O)c24`, the IC50 in the experiment with HT-29 is 0.17 nM. In addition, the C50 in the experiment on Calf thymus DNA was 0.006 µM.

The compound `CN(C)CCn1c(=O)c2ccc3c4c(nn3CCN3CCCC3)c3ccccc3n(c1=O)c24` gave an IC50 in the experiment with HT-29 of 9.2 nM. In the experiment with Calf thymus DNA, the C50 came to 0.049 µM.

Compound `CN(C)CCn1c(=O)c2ccc3c4c(nn3CCN3CCCCC3)c3ccccc3n(c1=O)c24` displayed an IC50 in the experiment with HT-29 of 4.1 nM. The compound further gave a C50 in the experiment with Calf thymus DNA of 0.05 µM.

In the case of `CN(C)CCCn1nc2c3ccccc3n3c(=O)n(CCN(C)C)c(=O)c4ccc1c2c43`, the IC50 in the experiment on HT-29 is 68 nM. Further, the C50 in the experiment with Calf thymus DNA was determined as 0.12 µM.

`COc1ccc2c(c1)c1nn(CCN3CCCC3)c3ccc4c(=O)n(CCN(C)C)c(=O)n2c4c13`: inhibition in the experiment with HT-29 was half-maximal at 0.17 nM (IC50). This compound had a C50 in the experiment with Calf thymus DNA of 0.065 µM.

In the experiment on Calf thymus DNA, `O=C1c2c(O)ccc(O)c2C(=O)c2c(NCCNCCO)ccc(NCCNCCO)c21` gave a C50 of 0.037 µM.

Take `CN(C)CCCn1c(=O)c2ccc3c4c(nn3CCN(C)C)c3ccccc3n(c1=O)c24`: in the experiment on HT-29, the midpoint of inhibition, the IC50, lay at 37 nM. Besides, the C50 with Calf thymus DNA stood at 0.12 µM.

For `CN(C)CCCn1nc2c3cc(O)ccc3n3c(=O)n(CCN(C)C)c(=O)c4ccc1c2c43`, the IC50 with HT-29 stood at 61 nM. This compound had a C50 in the experiment with Calf thymus DNA of 0.0066 µM.

Usually IC50 stands for the concentration that inhibits the measured activity by half. Read a high IC50 as lower potency.
